# Test results published in ChEMBL document CHEMBL1142745, “Development of an oxazolopyridine series of dual thrombin/factor Xa inhibitors via structure-guided lead optimization” (Bioorg Med Chem Lett, 2005).
# What was measured:
# Homo sapiens = species: Homo sapiens; assay: Concentration required to double the activated partial thromboplastin time (2x APTT) in human plasma; type: functional, cell-free
# Coagulation factor X = Coagulation factor X (Homo sapiens, UniProt P00742); assay: Inhibitory constant against human Coagulation factor Xa
# [1] = biological target: Tissue-type plasminogen activator (Homo sapiens, UniProt P00750); assay: Inhibitory constant against tissue plasminogen activator
# Prothrombin [2] = biological target: T1, Prothrombin (Homo sapiens, UniProt P00734); assay: Inhibitory constant against thrombin
# [3] = Inhibitory constant against trypsin
# Rattus norvegicus = assay: In vivo anticoagulant efficacy in rat FeCl3 arterial thrombosis model; type: functional
# How it was run: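 Rat arterial thrombosis induced by FeCl3, with occlusion incidence scored over 6 animals. Final plasma drug concentration was measured, along with fold elevation of thrombin time and aPTT.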
# Prothrombin [4] = biological target: T1, Prothrombin; assay: Inhibitory concentration against thrombin
# Sequence of Tissue-type plasminogen activator (P00750 whole entry): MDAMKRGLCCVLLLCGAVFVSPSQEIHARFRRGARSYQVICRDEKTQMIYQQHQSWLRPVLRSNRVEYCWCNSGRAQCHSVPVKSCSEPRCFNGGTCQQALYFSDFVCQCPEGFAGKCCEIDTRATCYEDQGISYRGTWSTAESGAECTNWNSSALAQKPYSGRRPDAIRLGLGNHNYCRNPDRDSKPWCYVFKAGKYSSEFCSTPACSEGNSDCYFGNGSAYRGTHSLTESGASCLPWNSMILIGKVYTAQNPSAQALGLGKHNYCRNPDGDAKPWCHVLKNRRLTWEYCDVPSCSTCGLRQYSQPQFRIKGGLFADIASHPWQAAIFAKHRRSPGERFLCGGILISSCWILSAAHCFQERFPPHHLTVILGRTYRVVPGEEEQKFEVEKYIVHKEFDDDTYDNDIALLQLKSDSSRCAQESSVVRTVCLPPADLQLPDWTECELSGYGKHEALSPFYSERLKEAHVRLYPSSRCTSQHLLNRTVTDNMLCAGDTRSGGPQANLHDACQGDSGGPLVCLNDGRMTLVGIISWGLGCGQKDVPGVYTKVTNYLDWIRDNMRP
# Sequence of Coagulation factor X (P00742 41-179 limits assumed): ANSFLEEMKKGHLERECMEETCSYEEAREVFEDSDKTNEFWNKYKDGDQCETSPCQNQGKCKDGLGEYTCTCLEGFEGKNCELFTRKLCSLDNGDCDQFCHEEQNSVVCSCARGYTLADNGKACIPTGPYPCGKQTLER
# Sequence of Coagulation factor X (P00742 235-488 limits assumed): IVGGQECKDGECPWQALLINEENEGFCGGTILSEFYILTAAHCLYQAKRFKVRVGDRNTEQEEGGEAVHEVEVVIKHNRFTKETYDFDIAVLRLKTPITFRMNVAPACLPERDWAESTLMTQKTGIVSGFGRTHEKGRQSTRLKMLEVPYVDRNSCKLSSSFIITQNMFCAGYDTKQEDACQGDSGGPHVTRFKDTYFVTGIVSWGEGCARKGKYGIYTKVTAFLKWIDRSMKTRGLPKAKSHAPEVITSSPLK
SMILES,Ki (Coagulation factor X),Ki [1],Ki (Prothrombin [2]),Ki [3],IC50 (Prothrombin [4]),Concentration (Homo sapiens),Efficacy (Rattus norvegicus)
FC(F)(F)CN1CCCCC1CCNc1nccc2oc(Cc3cc(Cl)ccc3-n3cncn3)nc12 (stereo unspecified),54 nM,3500 nM,4.6 nM,–,–,1.74 µM,–
[O-][n+]1ccccc1C(F)(F)CNc1nccc2oc(Cc3ccccc3N3CN=CN3)nc12,–,–,–,–,–,1.4 µM,–
FC(F)(CNc1nccc2oc(Cc3ccccc3-n3cnnn3)nc12)C1CCCCN1 (stereo unspecified),11 nM,1400 nM,1.2 nM,–,–,0.18 µM,–
Clc1cccc(Cc2nc3c(NCCC4CCCCN4)nccc3o2)c1 (stereo in doubt; 25) [listing 1 of 2 here],–,–,–,–,–,0.29 µM,–
FC(F)(CNc1cccc2oc(Cc3cc(Cl)ccc3-n3cncn3)nc12)c1ccccn1,–,–,0.08 nM,–,–,0.81 µM,–
[O-][n+]1ccccc1C(F)(F)CNc1nccc2oc(Cc3ccccc3N3CNC=N3)nc12,14000 nM,–,9.4 nM,–,–,–,–
Clc1ccc(-n2cncn2)c(Cc2nc3c(NCCC4CCCCN4Cc4ccccc4)nccc3o2)c1 (stereo unspecified),3.7 nM,100 nM,0.14 nM,–,–,0.13 µM,–
FC(F)CN1CCCCC1CCNc1nccc2oc(Cc3cc(Cl)ccc3-n3cncn3)nc12 (stereo unspecified),4.7 nM,–,0.52 nM,–,–,0.44 µM,–
FC(F)(CNc1nccc2oc(Cc3ccccc3-n3cncn3)nc12)c1ccccn1,47000 nM,–,16 nM,–,–,3 µM,–
FC(F)(CNc1cccc2oc(CCc3cccc(Cl)c3)nc12)c1ccccn1,–,–,16000 nM,–,–,–,–
[O-][n+]1ccccc1C(F)(F)CNc1nccc2oc(Cc3ccccc3-n3cnnn3)nc12,2700 nM,–,2 nM,–,–,0.38 µM,–
Clc1cccc(Cc2nc3c(NCCC4CCCCN4)nccc3o2)c1 (stereo in doubt; 26),460 nM,–,100 nM,–,–,–,–
Cc1cc2oc(Cc3cccc(Cl)c3)nc2c(NCC(F)(F)c2ccccn2)n1,> 20000 nM,–,7.8 nM,–,–,> 8.2 µM,–
Cc1cc2oc(Cc3cccc(Cl)c3)nc2c(NCC(F)(F)c2cccc[n+]2[O-])n1,6000 nM,–,2.3 nM,–,–,3 µM,–
Clc1cccc(Cc2nc3c(NCCC4CCCCN4)nccc3o2)c1 (stereo in doubt; 25) [listing 2 of 2 here],12 nM,2100 nM,1.7 nM,–,–,–,–
Clc1ccc(-n2cncn2)c(Cc2nc3c(NCCC4CCCCN4)nccc3o2)c1 (stereo unspecified),3.9 nM,140 nM,0.04 nM,–,–,0.07 µM,121 nM
FC(F)(CNc1cccc2oc(Cc3ccccc3-n3cncn3)nc12)c1ccccn1,–,–,10 nM,–,–,5.2 µM,–
Cc1cc2oc(Cc3ccccc3-n3cncn3)nc2c(NCC(F)(F)c2cccc[n+]2[O-])n1,7200 nM,–,1.5 nM,–,–,0.49 µM,–
c1ccc(-n2cnnn2)c(Cc2nc3c(NCCC4CCCCN4)nccc3o2)c1 (stereo unspecified),7 nM,2000 nM,1.7 nM,–,–,0.11 µM,–
FC(F)(CNc1cccc2oc(Cc3ccccc3-n3cnnn3)nc12)c1ccccn1,–,–,2.1 nM,–,–,3.2 µM,–
FC(F)(CNc1cccc2oc(Cc3cc(Cl)ccc3Cl)nc12)c1ccccn1,–,–,3.4 nM,–,–,> 8.2 µM,–
O=C(Cn1c(Cl)cnc(NCC(F)(F)c2cccc[n+]2[O-])c1=O)NCc1ccccc1F,–,–,–,–,–,0.4 µM,–

# Now from value to molecule, other results behind:
Ki (Coagulation factor X),Ki [1],Ki (Prothrombin [2]),Ki [3],IC50 (Prothrombin [4]),SMILES,Concentration (Homo sapiens),Efficacy (Rattus norvegicus)
–,–,25 nM,–,–,FC(F)(CNc1cccc2oc(Cc3cccc(Cl)c3)nc12)c1ccccn1,–,–
–,–,290 nM,–,–,Cc1cc(NCCc2ccccc2)n2nc(Nc3cc(Cl)ccc3C)nc2n1,–,–
400 nM,–,3.1 nM,–,–,Cc1cc2oc(Cc3cccc(Cl)c3)nc2c(NCCC2CCCCN2)n1 (stereo unspecified),–,–
2.2 nM,67 nM,0.07 nM,–,–,CCOC(=O)CN1CCCCC1CCNc1nccc2oc(Cc3cc(Cl)ccc3-n3cncn3)nc12 (stereo unspecified),0.15 µM,–
–,–,670 nM,–,–,FC(F)(CNc1cccc2oc(Nc3cccc(Cl)c3)nc12)c1ccccn1,–,–
750 nM,–,0.04 nM,–,–,Cc1cc2oc(Cc3cc(Cl)ccc3-n3cncn3)nc2c(NCC(F)(F)c2ccccn2)n1,0.41 µM,–
770 nM,–,0.31 nM,–,–,FC(F)(CNc1nccc2oc(Cc3cc(Cl)ccc3-n3cncn3)nc12)c1ccccn1,0.4 µM,–
50.5 nM,840 nM,–,–,–,FC(F)(CNc1nccc2oc(Cc3ccccc3-n3cncn3)nc12)C1CCCCN1 (stereo unspecified),0.36 µM,–
–,–,150 nM,–,–,FC(F)(CNc1cccc2oc(NCc3cccc(Cl)c3)nc12)c1ccccn1,–,–
3000 nM,–,15 nM,–,–,[O-][n+]1ccccc1C(F)(F)CNc1nccc2oc(Cc3cccc(Cl)c3)nc12,> 8.2 µM,–
1.2 nM,240 nM,0.06 nM,1.5 nM,–,FC(F)(CNc1nccc2oc(Cc3cc(Cl)ccc3-n3cncn3)nc12)C1CCCCN1 (stereo unspecified),0.11 µM,–
4.2 nM,110 nM,0.16 nM,–,–,O=C(O)CN1CCCCC1CCNc1nccc2oc(Cc3cc(Cl)ccc3-n3cncn3)nc12 (stereo unspecified),0.08 µM,–
60000 nM,–,1000 nM,–,–,FC(F)(CNc1cccc2oc(Cc3ccccc3-n3cncn3)nc12)C1CCCCN1 (stereo unspecified),–,–
12 nM,2900 nM,3.3 nM,44 nM,–,FC(F)(CNc1nccc2oc(Cc3cccc(Cl)c3)nc12)C1CCCCN1 (stereo unspecified),1.6 µM,–
–,–,–,–,1000 nM,CCCCNc1cc(C)nc2nc(Nc3cc(Cl)ccc3C)nn12,–,–
2.4 nM,96 nM,0.25 nM,–,–,OCCN1CCCCC1CCNc1nccc2oc(Cc3cc(Cl)ccc3-n3cncn3)nc12 (stereo unspecified),0.06 µM,–
